Calls of active or inactive are those of the source. The rule behind the calls is not given here.
Key:
[1] = tested on: Mus musculus; assay: Antiinflammatory activity in C57-B16/J mouse chronic DSS-induced ulcerative colitis model assessed as decrease in serum IL-17 level at 10 mg/kg administered for total of 3 weeks for alternative weeks with water measured after 63 days by ELISA relative to DSS-treated control; type: functional, organism-based; design: dose 10 mg/kg
In short: (§1)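 Chronic model, 63 days: three cycles of 1 week 3% DSS, then 1 week of compound in drinking water, then 1 week of water. Serum from clotted blood (overnight, 3000g 10 min) analysed by sandwich ELISA with capture/detection antibodies, streptavidin-HRP and substrate, read at 450 nm. Means ± SE, n = 8−10, one-way ANOVA with Tukey test.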

[2] = tested on: Mus musculus; assay: Antiinflammatory activity in C57-B16/J mouse chronic DSS-induced ulcerative colitis model assessed as suppression of clinical symptoms at 8 to 10 mg/kg administered for total of 3 weeks for alternative weeks with water measured after 63 days; type: functional, organism-based
In short: (§2)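 Chronic model in female C57-BL6/J mice: three 3-week cycles of DSS, compound in drinking water and plain water, over 63 days. Mice euthanized by isoflurane overdose and colon length measured (cm). Clinical index scored from body weight change, colorectal length, stool consistency, occult blood and prolapse; n = 10. Statistics by ANOVA with Tukey test.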

[3] = tested on: Mus musculus; assay: Antiinflammatory activity in C57-B16/J mouse acute DSS-induced ulcerative colitis model assessed as reversal of body weight loss at 6 to 10 mg/kg administered on day 6 measured up to day 12; type: functional, organism-based
In short: (§3)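 Acute model: female C57-BL6/J mice, 8−10 weeks old, given 3% (w/v) DSS in drinking water. Dosing in drinking water ad libitum at 6, 8 or 10 mg/kg (ethanol stock) from day 6. Vehicle control received ethanol-water. Body weight recorded every other day as percent change. Disease index scored from weight change, stool consistency (1–4), fecal occult blood and prolapse; n = 10.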

[4] = tested on: Mus musculus; assay: Antiinflammatory activity in C57-B16/J mouse DSS-induced ulcerative colitis model assessed as reduction in monocyte aggregation at 10 mg/kg by hematoxylin-eosin staining-based microscopic analysis; type: functional, organism-based; design: dose 10 mg/kg
In short: (§4)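 Female C57-BL6/J mice, 8−10 weeks old, given 3% (w/v) DSS in drinking water. Compound dissolved in ethanol and mixed into drinking water, given ad libitum. Colorectal sections stained with hematoxylin and eosin and examined at 400× for crypts, goblet cells, submucosa and monocyte aggregation.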

[5] = tested on: Mus musculus; assay: Antiinflammatory activity in C57-B16/J mouse chronic DSS-induced ulcerative colitis model assessed as restoration of colon size at 6 to 10 mg/kg administered for total of 3 weeks for alternative weeks with water measured after 63 days; type: functional, organism-based; in short: as §2
[6] = tested on: Mus musculus; assay: Antiinflammatory activity in C57-B16/J mouse chronic DSS-induced ulcerative colitis model assessed as decrease in serum TNFalpha level at 10 mg/kg administered for total of 3 weeks for alternative weeks with water measured after 63 days by ELISA relative to DSS-treated control; type: functional, organism-based; design: dose 10 mg/kg; in short: as §1
[7] = tested on: Mus musculus; assay: Antiinflammatory activity in C57-B16/J mouse DSS-induced ulcerative colitis model assessed as restoration of goblet cells at 10 mg/kg by hematoxylin-eosin staining-based microscopic analysis; type: functional, organism-based; design: dose 10 mg/kg; in short: as §4
[8] = tested on: Mus musculus; assay: Antiinflammatory activity in C57-B16/J mouse chronic DSS-induced ulcerative colitis model assessed as decrease in serum IFNgamma level at 10 mg/kg administered for total of 3 weeks for alternative weeks with water measured after 63 days by ELISA relative to DSS-treated control; type: functional, organism-based; design: dose 10 mg/kg; in short: as §1
[9] = tested on: Mus musculus; assay: Antiinflammatory activity in C57-B16/J mouse DSS-induced ulcerative colitis model assessed as restoration of crypts at 10 mg/kg by hematoxylin-eosin staining-based microscopic analysis; type: functional, organism-based; design: dose 10 mg/kg; in short: as §4
[10] = tested on: Mus musculus; assay: Antiinflammatory activity in C57-B16/J mouse DSS-induced ulcerative colitis model assessed as restoration of submucosa at 10 mg/kg by hematoxylin-eosin staining-based microscopic analysis; type: functional, organism-based; design: dose 10 mg/kg; in short: as §4
[11] = tested on: Mus musculus; assay: Antiinflammatory activity in C57-B16/J mouse chronic DSS-induced ulcerative colitis model assessed as decrease in serum IL-17 level at 8 mg/kg administered for total of 3 weeks for alternative weeks with water measured after 63 days by ELISA relative to DSS-treated control; type: functional, organism-based; design: dose 8 mg/kg; in short: as §1
[12] = Oral bioavailability in rat; type: ADME, organism-based; settings: in vivo
[13] = tested on: Mus musculus; assay: Antiinflammatory activity in C57-B16/J mouse DSS-induced ulcerative colitis model assessed as reduction of inflammatory CD14+/CD16+ level in peripheral blood at 8 to 10 mg/kg by flow cytometric analysis relative to DSS-treated control; type: functional; settings: dose mg/kg 8-10
In short: (§5)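 Acute model: female C57-BL6/J mice, 8−10 weeks old, given 3% (w/v) DSS in drinking water, with bottles refilled at days 3 and 5. Oral dosing in drinking water (6, 8, 10 mg/kg, ethanol-dissolved) from day 6. Whole blood stained with anti-CD14-FITC/anti-CD16-PE for 30 min in the dark, RBC-lysed, then flow cytometry. Classic CD14+/CD16−, inflammatory CD14+/CD16+; n = 8.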

[14] = tested on: Mus musculus; assay: Toxicity in C57-B16/J mouse DSS-induced ulcerative colitis model assessed as circulating CD14+/CD16- level at 6 to 10 mg/kg by flow cytometric analysis relative to DSS-treated control; type: organism-based; design: dose 6-10 mg/kg; settings: in vivo; in short: as §5
[15] = tested on: Mus musculus; assay: Antiinflammatory activity in C57-B16/J mouse DSS-induced ulcerative colitis model assessed as reduction of inflammatory CD14+/CD16+ level in peripheral blood at 6 to 10 mg/kg by flow cytometric analysis relative to DSS-treated control; type: functional; design: scale not given: the % may be the effect or the level left; settings: dose mg/kg 6-10; in short: as §5
[16] = tested on: Mus musculus; assay: Antiinflammatory activity in C57-B16/J mouse acute DSS-induced ulcerative colitis model assessed as suppression of clinical symptoms at 8 to 10 mg/kg administered on day 6 measured up to day 12; type: functional, organism-based; in short: as §3

CC1=CC(=O)c2c(O)cccc2C1=O [PLUMBAGIN]
Activity [1]: Active
Activity [2]: Active
Activity [3]: inactive
Activity [4]: Active
Activity [5]: Active
Activity [6]: Active
Activity [7]: Active
Activity [8]: Active
Activity [9]: Active
Activity [10]: Active
Activity [11]: inactive
bioavailability [12]: 38%
fold change (FC) [13]: >3
Activity [14]: 77%
Activity [15]: 0.3%
Activity [16]: Active
